Source: ChEMBL document CHEMBL1130239, “Synthesis and evaluation of (S)-4-(3-(2'-[11C]isopropylamino)-2-hydroxypropoxy) -2H-benzimidazol -2-one ((S)-[11C]CGP 12388) and (S)-4-(3-((1'-[18F]-fluoroisopropyl)amino)-2-hydroxypropoxy) -2H- benzimidazol-2-one ((S)-[18F]fluoro-CGP 12388) for visualization of beta-adrenoceptors with positron …” (J Med Chem, 1997)

Tests used:
Rattus norvegicus [1] = species on record: Rattus norvegicus; assay: Biodistribution of [11C]-CGP- 12388 (10 minutes post injection) in lung of male wistar rats; assay type: ADME, organism-based; conditions: in vivo
Procedure, shortened: (§1)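 Male Wistar rats (200 ± 20 g) under pentobarbital anesthesia (60 mg/kg ip) got iv saline (controls, n = 4) or 500 μg (±)-propranolol (blocking, n = 4) <1 min before the tracer. Tracer dose was 1 MBq (30 pmol) in 0.3 mL. Rats were killed by heart extirpation at 10 min and tissues counted. Plasma was spun 3 min at 1000g. Uptake is given as DAR, mean ± SD.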

[2] = Partition coefficient (logP); assay type: physicochemical; conditions: octanol/water
Procedure, shortened: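 50-100 μCi of tracer in 0.1 M phosphate buffer pH 7.4 (5 mL) plus n-octanol (5 mL). Shaken vigorously for 30 min at 37 °C, five mixtures. 100 μL of each layer gamma-counted. log P from the octanol/water count ratio, n = 5. A calculated value was also obtained with Pallas 1.2.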

Rattus norvegicus [3] = species on record: Rattus norvegicus; assay: Biodistribution of [11C]-CGP- 12388 (10 minutes post injection) in heart of male wistar rats; assay type: ADME, organism-based; conditions: in vivo; procedure, shortened: as §1
Rattus norvegicus [4] = species on record: Rattus norvegicus; assay: Biodistribution of [11C]-CGP- 12388 (10 minutes post injection) in intestine of male wistar rats; assay type: ADME, organism-based; conditions: in vivo; procedure, shortened: as §1
Rattus norvegicus [5] = species on record: Rattus norvegicus; assay: Biodistribution of [11C]-CGP- 12388 (10 minutes post injection) in spleen of male wistar rats; assay type: ADME, organism-based; conditions: in vivo; procedure, shortened: as §1
Rattus norvegicus [6] = species on record: Rattus norvegicus; assay: Biodistribution of [11C]-CGP- 12388 (10 minutes post injection) in cortex of male wistar rats; assay type: ADME, organism-based; conditions: in vivo; procedure, shortened: as §1
Rattus norvegicus [7] = species on record: Rattus norvegicus; assay: Biodistribution of [11C]-CGP- 12388 (60 minutes post injection) in lung of male wistar rats; assay type: ADME, organism-based; conditions: in vivo, 1 h
Procedure, shortened: (§2)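 Wistar males (200 ± 20 g) were given pentobarbital 60 mg/kg ip, plus 15-20 mg/kg if needed before dissection. Saline controls (n = 6) or 500 μg (±)-propranolol iv blocking rats (n = 4) were pretreated <1 min before 1 MBq (30 pmol) tracer in 0.3 mL. Sacrifice and dissection were at 60 min. DAR = (cpm/g tissue)/(injected cpm/g body weight); mean ± SD.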

Rattus norvegicus [8] = species on record: Rattus norvegicus; assay: Biodistribution of [11C]-CGP- 12388 (10 minutes post injection) in red blood cells of male wistar rats; assay type: ADME, organism-based; conditions: in vivo; procedure, shortened: as §1
Rattus norvegicus [9] = species on record: Rattus norvegicus; assay: Biodistribution of [11C]-CGP- 12388 (60 minutes post injection) in intestine bone of male wistar rats; assay type: ADME, organism-based; conditions: in vivo, 1 h, in the assay text read “intestine” for “intestine bone”; procedure, shortened: as §2
Rattus norvegicus [10] = species on record: Rattus norvegicus; assay: Biodistribution of [11C]-CGP- 12388 (10 minutes post injection) in fat of male wistar rats; assay type: ADME, organism-based, Adipose tissue; conditions: in vivo; procedure, shortened: as §1
Rattus norvegicus [11] = species on record: Rattus norvegicus; assay: Biodistribution of [11C]-CGP- 12388 (10 minutes post injection) in plasma of male wistar rats; assay type: ADME, organism-based; conditions: in vivo; procedure, shortened: as §1
Rattus norvegicus [12] = species on record: Rattus norvegicus; assay: Biodistribution of [11C]-CGP- 12388 (60 minutes post injection) in red blood cells of male wistar rats; assay type: ADME, organism-based; conditions: in vivo, 1 h; procedure, shortened: as §2
Rattus norvegicus [13] = species on record: Rattus norvegicus; assay: Biodistribution of [11C]-CGP- 12388 (60 minutes post injection) in fat of male wistar rats; assay type: ADME, organism-based, Adipose tissue; conditions: in vivo, 1 h; procedure, shortened: as §2
Rattus norvegicus [14] = species on record: Rattus norvegicus; assay: Biodistribution of [11C]-CGP- 12388 (60 minutes post injection) in liver of male wistar rats; assay type: ADME, organism-based; conditions: in vivo, 1 h; procedure, shortened: as §2
Rattus norvegicus [15] = species on record: Rattus norvegicus; assay: Biodistribution of [11C]-CGP- 12388 (10 minutes post injection) in liver of male wistar rats; assay type: ADME, organism-based; conditions: in vivo; procedure, shortened: as §1
Rattus norvegicus [16] = species on record: Rattus norvegicus; assay: Biodistribution of [11C]-CGP- 12388 (60 minutes post injection) in spleen of male wistar rats; assay type: ADME, organism-based; conditions: in vivo, 1 h; procedure, shortened: as §2
Rattus norvegicus [17] = species on record: Rattus norvegicus; assay: Biodistribution of [11C]-CGP- 12388 (60 minutes post injection) in heart of male wistar rats; assay type: ADME, organism-based; conditions: in vivo, 1 h; procedure, shortened: as §2
Rattus norvegicus [18] = species on record: Rattus norvegicus; assay: Biodistribution of [11C]-CGP- 12388 (10 minutes post injection) in cerebellum of male wistar rats; assay type: ADME, organism-based; conditions: in vivo; procedure, shortened: as §1
Rattus norvegicus [19] = species on record: Rattus norvegicus; assay: Biodistribution of [11C]-CGP- 12388 (10 minutes post injection) in muscle of male wistar rats; assay type: ADME, organism-based, Muscle tissue; conditions: in vivo; procedure, shortened: as §1
Rattus norvegicus [20] = species on record: Rattus norvegicus; assay: Biodistribution of [11C]-CGP- 12388 (10 minutes post injection) in bone of male wistar rats; assay type: ADME, organism-based, Bone element; conditions: in vivo; procedure, shortened: as §1
Rattus norvegicus [21] = species on record: Rattus norvegicus; assay: Biodistribution of [11C]-CGP- 12388 (60 minutes post injection) in kidney of male wistar rats; assay type: ADME, organism-based; conditions: in vivo, 1 h; procedure, shortened: as §2
Rattus norvegicus [22] = species on record: Rattus norvegicus; assay: Biodistribution of [11C]-CGP- 12388 (60 minutes post injection) in cerebellum of male wistar rats; assay type: ADME, organism-based; conditions: in vivo, 1 h; procedure, shortened: as §2
Rattus norvegicus [23] = species on record: Rattus norvegicus; assay: Biodistribution of [11C]-CGP- 12388 (60 minutes post injection) in trachea of male wistar rats; assay type: ADME, organism-based; conditions: in vivo, 1 h; procedure, shortened: as §2
Rattus norvegicus [24] = species on record: Rattus norvegicus; assay: Biodistribution of [11C]-CGP- 12388 (60 minutes post injection) in muscle of male wistar rats; assay type: ADME, organism-based, Muscle tissue; conditions: in vivo, 1 h; procedure, shortened: as §2
Rattus norvegicus [25] = species on record: Rattus norvegicus; assay: Biodistribution of [11C]-CGP- 12388 (60 minutes post injection) in bone of male wistar rats; assay type: ADME, organism-based, Bone element; conditions: in vivo, 1 h; procedure, shortened: as §2
Rattus norvegicus [26] = species on record: Rattus norvegicus; assay: Biodistribution of [11C]-CGP- 12388 (10 minutes post injection) in trachea of male wistar rats; assay type: ADME, organism-based; conditions: in vivo; procedure, shortened: as §1
Rattus norvegicus [27] = species on record: Rattus norvegicus; assay: Biodistribution of [11C]-CGP- 12388 (60 minutes post injection) in cortex of male wistar rats; assay type: ADME, organism-based; conditions: in vivo, 1 h; procedure, shortened: as §2
Rattus norvegicus [28] = species on record: Rattus norvegicus; assay: Biodistribution of [11C]-CGP- 12388 (10 minutes post injection) in kidney of male wistar rats; assay type: ADME, organism-based; conditions: in vivo; procedure, shortened: as §1
Rattus norvegicus [29] = species on record: Rattus norvegicus; assay: Biodistribution of [11C]-CGP- 12388 (60 minutes post injection) in plasma of male wistar rats; assay type: ADME, organism-based; conditions: in vivo, 1 h; procedure, shortened: as §2

Work on `[3H]c1cc([3H])c2c(c1OCC(O)CNC(C)(C)C)=NC(=O)N=2` (configuration not stated) yielded a DAR (Rattus norvegicus [1]) of 2.3, a logP [2] of -0.5 and a DAR (Rattus norvegicus [3]) of 0.94.
`C[11CH](C)NC[C@H](O)COc1cccc2[nH]c(O)nc12` gave a DAR (Rattus norvegicus [4]) of 0.55, a DAR (Rattus norvegicus [5]) of 0.78 and a DAR (Rattus norvegicus [6]) of 0.07. For the same compound, the DAR (Rattus norvegicus [7]) was 0.88, the DAR (Rattus norvegicus [8]) was 0.7 and the DAR (Rattus norvegicus [9]) was 1.14. The DAR (Rattus norvegicus [1]) was 1.26, the DAR (Rattus norvegicus [10]) was 0.16 and the DAR (Rattus norvegicus [11]) was 0.5. The DAR (Rattus norvegicus [12]) was 0.49, the logP [2] was -0.64 and the DAR (Rattus norvegicus [13]) was 0.26. It also gave a DAR (Rattus norvegicus [14]) of 0.68, a DAR (Rattus norvegicus [15]) of 1.65 and a DAR (Rattus norvegicus [16]) of 0.49. The DAR (Rattus norvegicus [17]) was 0.76, the DAR (Rattus norvegicus [18]) was 0.09 and the DAR (Rattus norvegicus [19]) was 0.23. For the same compound, the DAR (Rattus norvegicus [20]) was 0.2, the DAR (Rattus norvegicus [21]) was 0.94 and the DAR (Rattus norvegicus [22]) was 0.26. The DAR (Rattus norvegicus [23]) was 0.86, the DAR (Rattus norvegicus [24]) was 0.36 and the DAR (Rattus norvegicus [25]) was 0.23. It also gave a DAR (Rattus norvegicus [3]) of 0.72, a DAR (Rattus norvegicus [26]) of 0.7 and a DAR (Rattus norvegicus [27]) of 0.25. For the same compound, the DAR (Rattus norvegicus [28]) was 2.44 and the DAR (Rattus norvegicus [29]) was 0.4.
